CHT PAM = CHT positive allosteric modulators, primary screen, cell-based, membrane potential dye, choline EC20; High affinity choline transporter 1 (Homo sapiens), Q9GZV3; CHT-expressing cells; active compounds read high; LV-AA mutant CHT in HEK293 cells; B-score at 10 µM; 0.49% of 310,000 active;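 active = initial fluorescence not abnormally high and integrated response B-score, plate-corrected, over 3 SD above library mean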
Target sequence (Q9GZV3 whole entry, looked up): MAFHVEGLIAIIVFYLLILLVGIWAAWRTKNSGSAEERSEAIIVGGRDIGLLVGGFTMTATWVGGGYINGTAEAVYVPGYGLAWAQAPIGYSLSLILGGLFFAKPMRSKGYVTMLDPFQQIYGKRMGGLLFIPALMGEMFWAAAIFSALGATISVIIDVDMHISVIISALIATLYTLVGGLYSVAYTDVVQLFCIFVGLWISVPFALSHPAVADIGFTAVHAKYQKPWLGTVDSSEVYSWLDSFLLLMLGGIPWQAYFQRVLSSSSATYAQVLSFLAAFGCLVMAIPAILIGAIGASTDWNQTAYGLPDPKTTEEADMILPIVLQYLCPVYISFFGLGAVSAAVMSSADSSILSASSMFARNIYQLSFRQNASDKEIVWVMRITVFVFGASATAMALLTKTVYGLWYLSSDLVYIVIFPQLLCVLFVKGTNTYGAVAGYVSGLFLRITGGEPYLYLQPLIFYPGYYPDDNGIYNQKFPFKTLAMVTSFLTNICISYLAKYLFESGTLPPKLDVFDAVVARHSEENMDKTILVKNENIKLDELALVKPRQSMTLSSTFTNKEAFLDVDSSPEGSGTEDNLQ
proCasp3 act = activators of human procaspase-3 D3A mutant, primary screen, biochemical, absorbance, PC-3 D3A mutant, single concentration | Caspase-3 (Homo sapiens), P42574 | recombinant procaspase-3 D3A, Ac-DEVD-pNA absorbance 405 nm | activation, % at 8.5 µM | 0.11% of 330,000 active | AID 463141, 2010;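 active = activation above the mean of all tested compounds plus 3 SD, cut at about 21% in these data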
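System: Procaspase-3 D3A mutant. Medium: Zinc-free 300 mM NaCl, 50 mM HEPES, 0.01% Triton X-100. Schedule: 1 h preincubation plus 2 h reaction at 25 °C. Measured by: 405 nm absorbance of p-nitroaniline, reads at 0 and 120 min. Read-out: percent activation relative to control range.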
proCasp7 act = procaspase-7 activators, primary screen, counter-screen for procaspase-3 activator project, biochemical, absorbance, HTS, human. Caspase-7 (Homo sapiens), P55210. recombinant procaspase-7, Ac-DEVD-pNA absorbance 405 nm; D23A/D198A/D206A triple mutant, cannot self-cleave; scale: DMSO 0, 5 µM enzyme 100. 0.093% of 330,000 active. activation, % at 8.5 µM. AID 463210, 2010;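 active = percent activation above the screen-wide mean plus 3 SD, cut at about 25% in these data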
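System: Uncleavable procaspase-7 mutant enzyme; Amount: 2 µM procaspase-7 mutant as dispensed; Schedule: 1 h compound preincubation, 2 h substrate cleavage, 25 °C; Measured by: 405 nm absorbance of p-nitroaniline; Evaluation: percent activation from buffer-corrected 0–120 min absorbance change; Control set: low DMSO alone, high DMSO plus 5 µM PC-7.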
CHT inh = inhibitors of human choline transporter CHT | CHT-expressing cells, membrane potential dye, choline response; active compounds read low | B-score at 10 µM | High affinity choline transporter 1 (Homo sapiens), Q9GZV3 | AID 488975, 2010 | 0.86% of 310,000 active;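 active = B-score over 3 SD under the library average, and starting fluorescence ratio not unusually high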;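 also: choline stimulus applied at its EC90 after an EC20 pre-addition; B-score computed on integrated fluorescence ratio after choline addition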
CHT act confirm = CHT activators, confirmation, cell-based, membrane potential dye, duplicate; shares compounds with CHT PAM; CHT-expressing cells, membrane potential dye fluorescence (FDSS); % of choline EC20–EC90 response window; HEK293 expressing CHT LV-AA mutant; choline added at its EC20; activation, % at 10 µM; AID 504833, 2011; 91% of 2,500 active;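 active = primary screen active, with duplicate mean activation above negative control mean plus 3 SD, cut at about 11% in these data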
HEK293 MP dye = membrane potential response in parental HEK293 cells, counter-screen for CHT activator project, cell-based, membrane potential dye; ratio readout change at 10 µM, hits read low; membrane potential dye fluorescence (FDSS); measured after EC20 choline addition; shares compounds with CHT PAM; 62% of 2,500 active;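 active = duplicate-averaged ratio beyond 3 SD from buffer wells, up or down, though filed actives are nearly all decreases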
Each line names hits and unclear results; the compound was inactive in the other large screens (follow-up assays come after a bar, where shown). The list is not random: actives were taken first. Their share in the collection is about 1.3%.

NCCCC[C@H]1CN=C(N)N1CCC12CC3CC(CC(C3)C1)C2	CHT PAM 8.5 | CHT act confirm 54 | HEK293 MP dye -58
O=[N+]([O-])c1ccc(OC(F)F)c(/C=N/n2cnnc2)c1	none | CHT act confirm 21.4 | HEK293 MP dye -24
CC(C)N1CCc2c(sc(NC(=O)c3ccc(S(=O)(=O)N(C)CC4CCCO4)cc3)c2C(N)=O)C1 (stereo unspecified)	none
CCn1cc(C(=O)OCC(=O)c2ccc(Cl)cc2)c(=O)c2ccc(C)nc21	none
Cc1ccc(C(=O)NCC(c2ccco2)N2CCc3ccccc3C2)cc1 (stereo unspecified)	none
CN1CCN(Cc2nc3c(c(=O)n(C)c(=O)n3C)n2CCCc2ccccc2)CC1	CHT PAM 8 | CHT act confirm 48 | HEK293 MP dye -36
O=c1c(Cc2ccc(F)cc2)c(O)ccn1CCCn1ccnc1	none
COc1ccc(C(=O)N2CCC(O)(c3ccc(Cl)cc3)CC2)cc1OC	none
CCC(N=c1cc(-c2ccc(OC)cc2)oc2ccc(C)cc12)C(=O)O (stereo unspecified)	none | CHT act confirm 32.0 | HEK293 MP dye -26.7
CCCc1cc(=O)oc2c(C)c(OCC(=O)NCCCN3CCOCC3)ccc12	none
Cn1cc([C@@H]2C[C@H]3CN(Cc4cccc(Cl)c4)C(=O)[C@]34CCCN24)c(-c2ccccc2)n1	none | CHT act confirm 18.6 | HEK293 MP dye inactive
O=[N+]([O-])c1cnc2nc(-c3ccncc3)nn2c1O	none | CHT act confirm 43.7 | HEK293 MP dye -44.8
Fc1ccc(C(CCNCc2ccccn2)c2ccc(Cl)cc2)cc1 (stereo unspecified)	none | CHT act confirm 16.4 | HEK293 MP dye inactive
CCOC(=O)c1sc(NC(=O)C(C)C)c(C#N)c1C	none
CCOC(=O)c1nncc(-c2ccccc2)n1	none (no result: CHT PAM, CHT inh)
COc1ccc(S(=O)(=O)N2CCC(C(=O)NCc3cccnc3)CC2)cc1OC	none
CCCc1nc2ccccc2c(C(=O)OC(C)C(=O)NCc2ccc3c(c2)OCO3)c1CC (stereo unspecified)	CHT PAM 7.71 | CHT act confirm 35.8 | HEK293 MP dye inactive
Cc1ccc(OCc2nc(C#N)c(N3CCN(Cc4ccccc4)CC3)o2)cc1	CHT PAM 11.3 | CHT act confirm 32.8 | HEK293 MP dye inactive
CCc1ccc(S(=O)(=O)Nc2cc3c(cc2N2CCOCC2)n(C)c(=O)c(=O)n3C)cc1	CHT PAM 7.2 | CHT act confirm 56 | HEK293 MP dye -47
CC[N+](CC)(CC#Cc1ccccc1)CC#Cc1ccccc1	CHT PAM 7.7 | CHT act confirm 48.6 | HEK293 MP dye inactive
COC(=O)c1ccc(OCCN2C3=NCCN3c3ccccc32)cc1	none | CHT act confirm 17.1 | HEK293 MP dye -40.5
CN(C(=O)COC(=O)/C=C/c1ccc(F)cc1)c1c(N)n(Cc2ccccc2)c(=O)[nH]c1=O	none
COC(=O)c1cc(C(=O)OCC(=O)Nc2ccc(N3CCOCC3)cc2)cc([N+](=O)[O-])c1	none (no result: CHT PAM, CHT inh)
CCOc1ccc(S(=O)(=O)NCc2ccco2)c2ccccc12	none | CHT act confirm 16.5 | HEK293 MP dye inactive
Cn1c(=O)c2c(nc(CN3CCCCC3)n2CCc2ccccc2)n(C)c1=O	CHT PAM 12 | CHT act confirm 47 | HEK293 MP dye inactive
COc1ccc(-c2nc(CN3CCC(C(=O)N4CCc5ccccc54)CC3)c(C)o2)cc1OC	none | CHT act confirm 38.8 | HEK293 MP dye -37.5
CCON1C(=O)CN(C(=O)OC)C1c1ccc(Cl)cc1Cl (stereo unspecified)	none | CHT act confirm inactive | HEK293 MP dye inactive
N#CC(C#N)=C1NC2(CCCCC2)Cc2ccccc21	none
Cc1ccc2cccc(NS(=O)(=O)c3ccccc3)c2n1	none
Cc1cccc(CN2C(=O)/C(=C\c3ccc(C(=O)NCCN4CCOCC4)cc3)Sc3ccccc32)c1	none
CS(=O)(=O)c1nc(S(=O)(=O)c2ccc(Cl)cc2)c(NCCCN2CCOCC2)s1	none
COc1ccc(NCc2nc3ccccc3n2CCOc2ccccc2)cc1	CHT PAM 6.4 | CHT act confirm 24 | HEK293 MP dye inactive
CC1CCN(CCCNC(=O)c2ccc(CSCc3cccc(Cl)c3)o2)CC1	CHT PAM 8.3 | CHT act confirm 49 | HEK293 MP dye -35
COc1cc(C(=O)c2cocc2C(=O)c2ccc3c(c2)OCO3)cc(OC)c1OC	CHT PAM 11.2 | CHT act confirm 25.7 | HEK293 MP dye inactive
CC1CN(C(=O)CCC(=O)N2CCCCC2)c2cc(Cl)ccc2O1 (stereo unspecified)	none
COc1ccc(C(=O)NNC2=NC(C)(C)Cc3cc(C)c(C)cc32)cc1	none
CCOc1ccc2[nH]c(C)c(CN3CCCCC3)c(=O)c2c1	CHT PAM 7.58 | CHT act confirm 46.6 | HEK293 MP dye -34.2
CCOc1ccc(CC(=O)N/N=C/c2sccc2C)cc1	none (no result: proCasp3 act, proCasp7 act)
Fc1ccc(Cn2nnnc2C(c2cccs2)N2CCN(C3CCCCC3)CC2)cc1 (stereo unspecified)	none | CHT act confirm 40 | HEK293 MP dye -25
CN(Cc1ccccc1)c1nc2c(c(=O)n(C)c(=O)n2C)n1CCCc1ccccc1	CHT PAM 8.7 | CHT act confirm 25 | HEK293 MP dye inactive
CNc1nc(Nc2ccc(C(C)=O)cc2)nc(OC(C(F)(F)F)C(F)(F)F)n1	none
Cc1cc(N2CCN(C)CC2)nc2ccc(NC(=S)NCCC(C)C)cc12	none
Cc1oc(-c2cccc(Cl)c2)nc1CN1CCC(C(=O)NCCCN2CC(C)CC(C)C2)CC1 (stereo unspecified)	none

Bioassay records (PubChem)
